Results reported in ChEMBL document CHEMBL1147985, “Novel benzodifuran analogs as potent 5-HT2A receptor agonists with ocular hypotensive activity” (Bioorg Med Chem Lett, 2007).

Columns and labels:
[1] = molecular target: T1, 5-hydroxytryptamine receptor 2A (Rattus norvegicus, UniProt P14842); assay: (§1) Agonist activity at 5HT2A receptor in rat A7r5 cells assessed as intracellular calcium mobilization relative to 5HT; assay type: functional, cell-based
Method in brief: (§2)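 Native 5-HT2 receptors in rat vascular smooth muscle A7r5 cells; receptor-mediated intracellular Ca2+ mobilization read on FLIPR. Emax expressed relative to the 5-HT response. Values are means of at least three experiments.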

[2] = molecular target: 5-hydroxytryptamine receptor 2A (Rattus norvegicus) (UniProt P14842); assay: Agonist activity at 5HT2A receptor in rat A7r5 cells assessed as intracellular calcium mobilization; assay type: functional, cell-based; method in brief: as §2
[3] = molecular target: T1, 5-hydroxytryptamine receptor 2A; assay: Displacement of [125I]DOI from 5HT2A receptor in rat cerebral cortex; assay type: tissue-based
Method in brief: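 Competition binding against the agonist radioligand [125I]DOI at rat brain (cerebral cortex) 5-HT2A receptors. Values are means of at least three experiments.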

[4] = molecular target: T2, 5-hydroxytryptamine receptor 2C (Rattus norvegicus) (UniProt P08909); assay: Agonist activity at 5HT2C receptor expressed in […] cells assessed as intracellular calcium mobilization; assay type: functional, cell-based
T2 sequence (whole entry): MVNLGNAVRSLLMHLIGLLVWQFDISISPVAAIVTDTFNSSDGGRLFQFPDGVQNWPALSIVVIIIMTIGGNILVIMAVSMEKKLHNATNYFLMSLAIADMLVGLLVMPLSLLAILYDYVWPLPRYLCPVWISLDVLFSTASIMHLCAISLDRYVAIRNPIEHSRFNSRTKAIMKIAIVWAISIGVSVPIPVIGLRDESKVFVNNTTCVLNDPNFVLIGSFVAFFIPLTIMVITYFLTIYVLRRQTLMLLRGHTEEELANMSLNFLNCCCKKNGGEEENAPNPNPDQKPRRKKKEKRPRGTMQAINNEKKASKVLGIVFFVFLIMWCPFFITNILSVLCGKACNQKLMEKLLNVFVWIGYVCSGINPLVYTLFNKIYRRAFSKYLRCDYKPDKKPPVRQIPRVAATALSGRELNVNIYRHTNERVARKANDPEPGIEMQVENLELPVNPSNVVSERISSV
Method in brief: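 SR3T3 cells expressing recombinant rat 5-HT2C receptor; intracellular Ca2+ mobilization measured on FLIPR, as for the A7r5 assay. Emax taken relative to 5-HT. Values are means of at least three experiments.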

[5] = molecular target: 5-hydroxytryptamine receptor 2B (Rattus norvegicus, UniProt P30994); assay: Agonist activity at 5HT2B receptor in rat stomach fundus assessed as […] relative to 5HT; assay type: functional
Method in brief: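 Functional 5-HT2B response measured in isolated rat stomach fundus tissue, run by a contract lab. Emax given relative to 5-HT. Means of at least three experiments.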

[6] = molecular target: T3, 5-hydroxytryptamine receptor 2C (Rattus norvegicus, UniProt P08909); assay: Agonist activity at 5HT2C receptor expressed in […] cells assessed as intracellular calcium mobilization relative to 5HT
T3 sequence (P08909 whole entry): T2 sequence (whole entry)

Cynomolgus monkey = assay: Reduction of intra ocular pressure in cynomolgus monkey at 300 ug; assay type: functional, organism-based, Macaca fascicularis, Eye; design: Activity: scale not given: the % may be the effect or the level left
[7] = molecular target: 5-hydroxytryptamine receptor 2A (Rattus norvegicus) (UniProt P14842); assay: as §1; assay type: functional, cell-based; method in brief: as §2

5-hydroxytryptamine receptor 2B, sequence (P30994 whole entry): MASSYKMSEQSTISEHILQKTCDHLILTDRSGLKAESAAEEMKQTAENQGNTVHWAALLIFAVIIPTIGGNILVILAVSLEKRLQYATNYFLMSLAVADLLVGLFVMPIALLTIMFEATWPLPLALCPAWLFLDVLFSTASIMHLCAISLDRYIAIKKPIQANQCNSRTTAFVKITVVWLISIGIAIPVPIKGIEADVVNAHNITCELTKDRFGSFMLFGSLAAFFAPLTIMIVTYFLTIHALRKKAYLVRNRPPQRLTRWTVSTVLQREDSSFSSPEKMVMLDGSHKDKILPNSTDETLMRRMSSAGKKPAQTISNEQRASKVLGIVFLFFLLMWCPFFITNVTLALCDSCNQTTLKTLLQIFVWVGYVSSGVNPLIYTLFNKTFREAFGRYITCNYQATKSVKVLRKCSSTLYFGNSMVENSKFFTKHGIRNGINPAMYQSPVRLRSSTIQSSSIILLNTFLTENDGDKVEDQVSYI
T1 sequence (P14842 whole entry): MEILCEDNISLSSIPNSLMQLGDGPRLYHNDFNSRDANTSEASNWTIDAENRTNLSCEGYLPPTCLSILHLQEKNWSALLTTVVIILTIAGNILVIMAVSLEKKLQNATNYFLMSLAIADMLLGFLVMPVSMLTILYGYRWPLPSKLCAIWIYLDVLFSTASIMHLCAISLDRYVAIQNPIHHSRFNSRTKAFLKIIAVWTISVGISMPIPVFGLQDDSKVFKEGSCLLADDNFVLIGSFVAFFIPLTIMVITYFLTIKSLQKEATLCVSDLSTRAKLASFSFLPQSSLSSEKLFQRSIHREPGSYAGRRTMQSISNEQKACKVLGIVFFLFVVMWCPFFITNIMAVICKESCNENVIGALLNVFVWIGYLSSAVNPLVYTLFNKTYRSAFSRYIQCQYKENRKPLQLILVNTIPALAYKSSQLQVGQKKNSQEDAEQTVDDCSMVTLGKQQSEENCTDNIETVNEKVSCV
5-hydroxytryptamine receptor 2A (Rattus norvegicus), sequence (P14842 whole entry): as above

Structure (SMILES)	EC50 [1] [nM]	Emax [2] [%]	IC50 [3] [nM]	Emax [4] [%]	EC50 [5] [nM]	EC50 [6] [nM]	Activity (Cynomolgus monkey) [%]	Emax [7] [%]	EC50 (Cynomolgus monkey; Macaca fascicularis, Eye) [nM]
Cc1noc(Cc2c3ccoc3c(C[C@@H](C)N)c3ccoc23)n1	16.9	60	0.38	95	23	82	27	–	–
C[C@@H](N)Cc1c2ccoc2c(CO)c2ccoc12	33	–	0.31	–	–	–	–	38	–
C[C@@H](N)Cc1c2c(c(CCC(=O)O)c3c1OCC3)OCC2	> 1000	–	4700	–	–	–	–	15	–
Cc1noc(Cc2c3c(c(C[C@@H](C)N)c4c2OCC4)OCC3)n1	49.2	33	1.6	69	130	689	–	–	–
COC(=O)CCc1c2c(c(C[C@@H](C)N)c3c1OCC3)OCC2	26	–	0.86	–	–	–	–	40	–
COc1cc(C[C@@H](C)N)c(OC)cc1I	17.8	33	0.46	–	–	–	–	33	2.72
COC(=O)c1c2c(c(C[C@@H](C)N)c3c1OCC3)OCC2	880	–	14	–	–	–	–	48	–
CC(N)Cc1c2c(c(Br)c3c1OCC3)OCC2 (stereo not given)	13	–	0.3	–	–	–	–	47	–
Cc1noc(-c2c3c(c(C[C@@H](C)N)c4c2OCC4)OCC3)n1	8190	–	910	–	–	–	–	27	–
C[C@@H](N)[C@@H](O)c1c2c(c(Br)c3c1OCC3)OCC2 (racemic)	87.8	–	2.6	–	–	–	–	56	–
Cc1noc(CCc2c3c(c(C[C@@H](C)N)c4c2OCC4)OCC3)n1	> 10000	–	1	–	–	–	–	7	–
C[C@@H](N)Cc1c2c(c(CC(=O)O)c3c1OCC3)OCC2	4970	–	104	–	–	–	–	45	–
C[C@@H](N)Cc1c2c(c(CO)c3c1OCC3)OCC2	175	–	1	–	–	–	–	43	–
COCc1c2c(c(C[C@@H](C)N)c3c1OCC3)OCC2	12	54	0.28	99	–	12.6	36.8	–	–
COCc1c2ccoc2c(C[C@@H](C)N)c2ccoc12	3.6	–	0.11	–	–	–	–	72	–
C[C@@H](N)[C@H](O)c1c2c(c(Br)c3c1OCC3)OCC2	32.7	96	0.7	100	6.2	39	24	–	–
COCCOCc1c2c(c(C[C@@H](C)N)c3c1OCC3)OCC2	71	50	0.88	93	5.8	8.6	–	–	–
